The target of data set [1] is T1, Metabotropic glutamate receptor 4 (Homo sapiens, UniProt Q14833). The data set can be described thus: Positive allosteric modulation of human mGlu4 receptor expressed in BHK cells assessed as potentiation of glutamate-induced response after 1 hr by FLIPR assay relative to glutamate. Format: cell-based. In a few lines: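 BHK cells stably co-expressing human mGlu4 and murine G-protein […], grown in DMEM at 37 °C, 5% CO₂. Cells seeded 24 h before assay, then loaded with Calcium 3 no-wash dye in HBSS/HEPES pH 7.4 with 0.1% BSA and 2.5 mM probenecid for 1 h at 37 °C. FLIPR calcium read after stimulation with EC₂₀ glutamate plus compound. Emax is percent of maximal glutamate response. Mean of ≥2 independent duplicate experiments.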

A short description of data set [2]: Apparent permeability of the compound by PAMPA assay. Format: ADME. A digest of the protocol: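 Passive permeability measured in a PAMPA assay.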
For data set [3], the target named is T1, Metabotropic glutamate receptor 4. The data set can be described thus: Positive allosteric modulation of human mGlu4 receptor expressed in BHK cells assessed as potentiation of glutamate-induced calcium mobilization after 1 hr by FLIPR assay. The data set is classed as functional, cell-based. In a few lines:
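Stable BHK line co-expressing human mGlu4 and murine Gα15, plated on poly-D-lysine 24 h ahead. Cells loaded 1 h at 37 °C, 5% CO2 with Calcium 3 dye in HBSS/20 mM HEPES pH 7.4, 0.1% BSA, 2.5 mM probenecid. Test agent added with an EC20 glutamate challenge. Peak fluorescence change read by FLIPR and fitted to the Hill equation. At least two independent runs in duplicate, means reported.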
Background: A change in cytosolic calcium serves as a functional read-out for many receptors and channels.

The nature of data set [4]: Kinetic solubility of the compound at pH 7.4 at room temperature. The data set is classed as physicochemical. The note with it: buffer, read-out: Kinetic_solubility. A digest of the protocol:
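Kinetic solubility measured from DMSO stock solutions at room temperature. Assay run at the pH named in each line.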

Values after ≈ are worked out from the molar mass of the structure shown.

T1 sequence (Q14833 whole entry): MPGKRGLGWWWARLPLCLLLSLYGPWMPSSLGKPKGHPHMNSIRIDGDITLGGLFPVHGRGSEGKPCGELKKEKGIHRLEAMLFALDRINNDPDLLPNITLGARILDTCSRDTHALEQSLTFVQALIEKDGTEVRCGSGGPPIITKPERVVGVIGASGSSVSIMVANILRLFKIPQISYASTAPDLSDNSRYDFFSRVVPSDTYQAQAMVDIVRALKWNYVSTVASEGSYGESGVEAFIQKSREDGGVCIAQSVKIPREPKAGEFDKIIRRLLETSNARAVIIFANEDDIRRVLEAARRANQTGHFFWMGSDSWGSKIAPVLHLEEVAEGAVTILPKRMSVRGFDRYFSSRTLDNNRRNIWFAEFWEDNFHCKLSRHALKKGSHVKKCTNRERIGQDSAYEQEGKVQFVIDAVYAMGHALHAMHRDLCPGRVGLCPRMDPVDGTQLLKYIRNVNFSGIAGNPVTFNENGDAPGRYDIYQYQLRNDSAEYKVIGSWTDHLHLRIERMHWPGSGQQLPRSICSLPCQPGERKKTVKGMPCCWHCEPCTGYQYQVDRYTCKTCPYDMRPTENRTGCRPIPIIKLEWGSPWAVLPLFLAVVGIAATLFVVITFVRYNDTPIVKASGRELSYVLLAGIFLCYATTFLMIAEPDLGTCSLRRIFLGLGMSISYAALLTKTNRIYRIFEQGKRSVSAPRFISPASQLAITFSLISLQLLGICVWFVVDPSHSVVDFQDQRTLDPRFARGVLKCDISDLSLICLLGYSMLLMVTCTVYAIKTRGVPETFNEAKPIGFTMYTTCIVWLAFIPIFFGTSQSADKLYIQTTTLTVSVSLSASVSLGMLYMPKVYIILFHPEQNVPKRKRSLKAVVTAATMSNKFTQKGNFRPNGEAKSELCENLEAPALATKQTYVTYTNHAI

As for `Cc1ccnc(Nc2nc3c(s2)CCCc2n[nH]cc2-3)n1`, in data set [1], the Emax came out at 210%. On to `c1cc(Nc2nc3c(s2)CCCc2[nH]ncc2-3)[nH]n1`, for which the apparent permeability (Papp) in data set [2] turned out to be 25 ×10⁻⁶ cm/s. The EC50 in data set [3] stood at 3200 nM. The solubility kinetic in data set [4] turned out to be 190 µM (≈ 51.7 µg/mL). Turning to `CN(C)c1cccc(Nc2nc3c(s2)CCCc2[nH]ncc2-3)n1`, the Papp in data set [2] is < 0.1 ×10⁻⁶ cm/s. In addition, the EC50 in data set [3] is 340 nM. Further, the solubility kinetic in data set [4] is < 0.1 µM. Take `O=C(Nc1cc(Cl)cc(Cl)c1)[C@H]1CCCC[C@H]1C(=O)O`: in data set [3], the EC50 came to 750 nM. In addition, in data set [1], the Emax was 120%. `Clc1cccc(Nc2nc3c(s2)CCCc2[nH]ncc2-3)n1`: the Papp in data set [2] came to 15.4 ×10⁻⁶ cm/s. In data set [3], the EC50 was 1100 nM. The solubility kinetic in data set [4] came out at 38 µM (≈ 12.1 µg/mL). As to `c1cc(Nc2nc3c(s2)CCCc2n[nH]cc2-3)nc(N2CCCC2)c1`, the Emax in data set [1] is 14%.

Take `Cc1cccnc1Nc1nc2c(s1)CCCc1[nH]ncc1-2`: the Papp in data set [2] was found to be 8 ×10⁻⁶ cm/s. For the same molecule, the EC50 in data set [3] was determined as 3400 nM. Also, the solubility kinetic in data set [4] is 0.2 µM (≈ 0.0595 µg/mL).

For `Cc1cc(C)nc(Nc2nc3c(s2)CCCc2[nH]ncc2-3)c1`, in data set [2], the Papp was determined as 1.2 ×10⁻⁶ cm/s. In data set [3], the EC50 is > 10000 nM. The solubility kinetic in data set [4] stood at 0.4 µM (≈ 0.125 µg/mL). For `Clc1cccc(Nc2nc3c(s2)CCCc2n[nH]cc2-3)n1`, the Emax in data set [1] is 220%.

For `Fc1cccc(Nc2nc3c(s2)CCCc2[nH]ncc2-3)n1`, in data set [2], the Papp was 0.1 ×10⁻⁶ cm/s. Also, the EC50 in data set [3] came out at 105 nM. The solubility kinetic in data set [4] was 0.2 µM (≈ 0.0603 µg/mL). On the same counts, the results for `Cc1ccnc(Nc2nc3c(s2)CCCc2[nH]ncc2-3)n1` are 0.5 ×10⁻⁶ cm/s, 51 nM and 0.6 µM (≈ 0.179 µg/mL). Consider `c1cc(Nc2nc3c(s2)CCCc2n[nH]cc2-3)n[nH]1`, for which the Emax in data set [1] amounted to 140%. For the molecule `Cc1cc(C)nc(Nc2nc3c(s2)CCc2[nH]ncc2-3)c1`, the Papp in data set [2] turned out to be 1 ×10⁻⁶ cm/s. The EC50 in data set [3] is > 10000 nM. The solubility kinetic in data set [4] came out at 0.1 µM (≈ 0.0297 µg/mL). Regarding `CN(C)c1cccc(Nc2nc3c(s2)CCCc2n[nH]cc2-3)n1`, in data set [1], the Emax was 150%.

In the case of `c1ccc(Nc2nc3c(s2)CCc2[nH]ncc2-3)cc1`, the Papp in data set [2] was < 0.1 ×10⁻⁶ cm/s. Besides, in data set [3], the EC50 was determined as 2200 nM. For the same molecule, in data set [4], the solubility kinetic was < 0.1 µM. As for `c1ccc(Nc2nc3c(s2)CCc2n[nH]cc2-3)cc1`, the Emax in data set [1] came to 160%. On to `Cc1[nH]ncc1-c1nc(Nc2ccccn2)sc1C`, for which, in data set [3], the EC50 is > 10000 nM. In data set [1], the Emax was found to be 19%. In the case of `c1cncc(Nc2nc3c(s2)CCCc2n[nH]cc2-3)c1`, in data set [1], the Emax stood at 26%. With `COc1ccnc(Nc2nc3c(s2)CCCc2[nH]ncc2-3)n1`, the Papp in data set [2] was found to be 0.3 ×10⁻⁶ cm/s. Further, in data set [3], the EC50 was 100 nM. Further, the solubility kinetic in data set [4] stood at 0.6 µM (≈ 0.189 µg/mL).

For `Cc1cccc(Nc2nc3c(s2)CCCc2n[nH]cc2-3)n1`, the Emax in data set [1] came to 200%. In the case of `Cc1sc(Nc2ccccn2)nc1-c1cn[nH]c1`, in data set [3], the EC50 is 13 nM. For the same molecule, the Emax in data set [1] came out at 100%. Turning to `c1cc(Nc2nc3c(s2)CCc2[nH]ncc2-3)ccn1`, the Papp in data set [2] worked out at 2.5 ×10⁻⁶ cm/s. Moreover, the EC50 in data set [3] is > 10000 nM. Besides, the solubility kinetic in data set [4] is 180 µM (≈ 48.5 µg/mL). As for `Cc1nc2ccccc2nc1N/N=C/c1ccc(O)cc1`, the Emax in data set [1] was determined as 144%. In the case of `Cc1n[nH]cc1-c1csc(Nc2ccccn2)n1`, the EC50 in data set [3] is 56 nM. Also, the Emax in data set [1] turned out to be 79%.

Take `Cc1ccc(Nc2nc3c(s2)CCCc2[nH]ncc2-3)nc1`: the Papp in data set [2] worked out at 2.7 ×10⁻⁶ cm/s. Further, the EC50 in data set [3] was > 10000 nM. The solubility kinetic in data set [4] is < 0.1 µM. With `Cc1cccnc1Nc1nc2c(s1)CCCc1n[nH]cc1-2`, the Emax in data set [1] stood at 84%.

With `Cc1cc(Nc2nc3c(s2)CCCc2n[nH]cc2-3)n[nH]1`, the maximal effect (Emax) in data set [1] came out at 39%.

Turning to `Cc1ccc(Nc2nc3c(s2)CCCc2n[nH]cc2-3)nc1`, in data set [1], the Emax came out at 28%. The same measure, in the same setting: the same measure for `c1cc(Nc2nc3c(s2)CCc2n[nH]cc2-3)ccn1`: 10%; for `Cc1ccc(N2C(=O)c3ccccc3NC2C(C)c2ccccc2)cc1` (stereo not given): 129%; for `Cc1cc(C)nc(Nc2nc3c(s2)CCc2n[nH]cc2-3)c1`: 11%.

In the case of `Cc1cc(C)nc(Nc2nc3c(s2)CCCc2n[nH]cc2-3)c1`, in data set [1], the Emax stood at 4%. With `Fc1ccc(Nc2nc3c(s2)CCCc2[nH]ncc2-3)nc1`, in data set [2], the Papp turned out to be 0.3 ×10⁻⁶ cm/s. Moreover, in data set [3], the EC50 worked out at 750 nM. For the same molecule, the solubility kinetic in data set [4] is < 0.1 µM. With `Cc1cccc(Nc2nc3c(s2)CCc2n[nH]cc2-3)n1`, the Emax in data set [1] was determined as 120%. On the same count and under the same terms, to `c1ccc(Nc2nc3c(s2)CCc2n[nH]cc2-3)nc1` belongs 150%; to `COc1cccc(Nc2nc3c(s2)CCCc2n[nH]cc2-3)n1`, 100%. With `Cc1cc(C)cc(-n2ncc3c(N4CCCC(C)C4)ncnc32)c1` (stereo not given), the EC50 in data set [3] is 4600 nM. In data set [1], the Emax was found to be 100%. `c1cncc(Nc2nc3c(s2)CCc2[nH]ncc2-3)c1`: the Papp in data set [2] amounted to 18.7 ×10⁻⁶ cm/s. In addition, the EC50 in data set [3] is > 10000 nM. For the same molecule, the solubility kinetic in data set [4] was 17 µM (≈ 4.58 µg/mL). On the same counts, the results for `c1cnc(Nc2nc3c(s2)CCCc2[nH]ncc2-3)cn1` are 3.8 ×10⁻⁶ cm/s, > 10000 nM and 78 µM (≈ 22.2 µg/mL). As to `c1csc(Nc2nc3c(s2)CCCc2n[nH]cc2-3)n1`, the EC50 in data set [3] was > 10000 nM. The Emax in data set [1] came out at 35%. In the case of `c1cnc(Nc2nc3c(s2)CCCc2n[nH]cc2-3)nc1`, the maximal response (Emax) in data set [1] was 160%.

Take `c1cncc(Nc2nc3c(s2)CCc2n[nH]cc2-3)c1`: the Emax in data set [1] came to 11%. With `COc1cccc(Nc2nc3c(s2)CCCc2[nH]ncc2-3)n1`, the Papp in data set [2] was determined as 0.1 ×10⁻⁶ cm/s. Further, the EC50 in data set [3] is 650 nM. Besides, the solubility kinetic in data set [4] was determined as 0.1 µM (≈ 0.0313 µg/mL). Turning to `O=C(Nc1ccccc1)[C@]12C[C@H]1/C(=N\O)c1ccccc1O2`, the Emax in data set [1] came out at 120%.

In the case of `COc1ccnc(Nc2nc3c(s2)CCCc2n[nH]cc2-3)n1`, the Emax in data set [1] came to 230%. Turning to `c1ccc(Nc2nc3c(s2)CCCc2n[nH]cc2-3)nc1`, the Emax in data set [1] amounted to 120%. The same measure, in the same setting: the same measure for `Cn1ccc(Nc2nc3c(s2)CCCc2n[nH]cc2-3)n1`: 130%. Turning to `N#Cc1cccc(Nc2nc3c(s2)CCCc2[nH]ncc2-3)n1`, in data set [2], the Papp is < 0.1 ×10⁻⁶ cm/s. Besides, the EC50 in data set [3] was 4900 nM. Moreover, the solubility kinetic in data set [4] is < 0.1 µM.

Consider `Fc1ccc(Nc2nc3c(s2)CCCc2n[nH]cc2-3)nc1`, for which the Emax in data set [1] amounted to 170%. Still for that read-out and setting: to `N#Cc1cccc(Nc2nc3c(s2)CCCc2n[nH]cc2-3)n1` belongs 50%.

Consider `Cc1cccc(Nc2nc3c(s2)CCCc2[nH]ncc2-3)n1`, for which the Papp in data set [2] worked out at 4.9 ×10⁻⁶ cm/s. Besides, the EC50 in data set [3] came out at 140 nM. For the same molecule, in data set [4], the solubility kinetic was 110 µM (≈ 32.7 µg/mL). On the same counts, the results for `c1cc(Nc2nc3c(s2)CCCc2[nH]ncc2-3)nc(N2CCCC2)c1` are 0.1 ×10⁻⁶ cm/s, > 10000 nM and < 0.1 µM. The corresponding values for `Cn1ccc(Nc2nc3c(s2)CCCc2[nH]ncc2-3)n1` are 19 ×10⁻⁶ cm/s, 3000 nM and 160 µM (≈ 45.8 µg/mL). On the same counts, the results for `c1cncc(Nc2nc3c(s2)CCCc2[nH]ncc2-3)c1` are 35 ×10⁻⁶ cm/s, > 10000 nM and 3.8 µM (≈ 1.08 µg/mL).

For the molecule `c1cnc(Nc2nc3c(s2)CCCc2n[nH]cc2-3)cn1`, the Emax in data set [1] is 18%. The same measure, in the same setting: to `c1cnc(Nc2nc3c(s2)CCc2n[nH]cc2-3)nc1` belongs 180%; to `Fc1cccc(Nc2nc3c(s2)CCCc2n[nH]cc2-3)n1`, 170%.

For orientation: Emax means the size of the effect at its maximum, as opposed to the concentration needed. For orientation: Papp means a coefficient for how fast a substance crosses the barrier. As usually defined, the EC50 is the concentration needed to bring the measured effect to its halfway point.

The values are drawn from ChEMBL document CHEMBL1828519, “Tricyclic thiazolopyrazole derivatives as metabotropic glutamate receptor 4 positive allosteric modulators” (J Med Chem, 2011).
